# Results published in ChEMBL document CHEMBL3297654, “Synthesis, antimicrobial and cytotoxic activities, and structure-activity relationships of gypsogenin derivatives against human cancer cells” (Eur J Med Chem, 2014).
# Activity calls are given as the source filed them. The calls are words filed in the database; no cut-off is given here.
# Tests used:
# HL-60 [1] = assay: Antiproliferative activity against human HL60 cells after 24 and 72 hrs by MTT assay; format: functional, cell-based
# Method in brief: (§1)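 ATCC human cell lines are kept in RPMI, DMEM or McCoy's 5A with 10–15% heat-inactivated FCS at 37 °C and 5% CO2. They are seeded at 1×10^4–1×10^5 cells/mL in 48-well plates and exposed to 0.5, 10, 20 or 40 µM. Viability is read by MTT (590 nm) at 24 and 72 h. Growth is expressed relative to untreated cells and IC50 is fitted, in triplicate.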
# HT-29 [2] = assay: Antiproliferative activity against human HT-29 cells after 24 and 72 hrs by MTT assay; format: functional, cell-based; method in brief: as §1
# Caco-2 [3] = assay: Antiproliferative activity against human Caco2 cells after 24 and 72 hrs by MTT assay; format: functional, cell-based; method in brief: as §1
# [4] = Antiproliferative activity against human Saos2 cells after 24 and 72 hrs by MTT assay; format: functional, cell-based; settings: SAOS-2; method in brief: as §1
# MCF7 [5] = assay: Antiproliferative activity against human MCF7 cells after 24 and 72 hrs by MTT assay; format: functional, cell-based; method in brief: as §1
# HeLa [6] = assay: Antiproliferative activity against human HeLa cells after 24 and 72 hrs by MTT assay; format: functional, cell-based; method in brief: as §1
# HL-60 [7] = assay: Induction of apoptosis in human HL60 cells at 0.5 uM after 48 hrs by Hoechst 33258/propidium iodide staining based phase contrast microscopic analysis; format: functional
# Method in brief: (§2)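 Cells in 48-well plates treated with 0.5, 10, 20 or 40 µM for 24 and 48 h. Values are read at 48 h, 20 µM for test agents and 0.5 µM for controls. Staining is Hoechst 33258/propidium iodide double staining with fluorescence microscopy. Blue nuclei are viable or early-to-mid apoptotic, and pink nuclei are late apoptotic or necrotic. Apoptosis and necrosis are scored from chromatin condensation as % of cells. Cells are grown at 37 °C in 5% CO2 in RPMI, DMEM or McCoy's 5A with 10–15% heat-inactivated FCS.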
# HT-29 [8] = assay: Induction of apoptosis in human HT-29 cells at 0.5 uM after 48 hrs by Hoechst 33258/propidium iodide staining based phase contrast microscopic analysis; format: functional; method in brief: as §2
# Caco-2 [9] = assay: Induction of apoptosis in human Caco2 cells at 0.5 uM after 48 hrs by Hoechst 33258/propidium iodide staining based phase contrast microscopic analysis; format: functional; method in brief: as §2
# SAOS-2 [10] = assay: Induction of apoptosis in human Saos2 cells at 0.5 uM after 48 hrs by Hoechst 33258/propidium iodide staining based phase contrast microscopic analysis; format: functional; method in brief: as §2
# MCF7 [11] = assay: Induction of apoptosis in human MCF7 cells at 0.5 uM after 48 hrs by Hoechst 33258/propidium iodide staining based phase contrast microscopic analysis; format: functional; method in brief: as §2
# HeLa [12] = assay: Induction of apoptosis in human HeLa cells at 0.5 uM after 48 hrs by Hoechst 33258/propidium iodide staining based phase contrast microscopic analysis; format: functional; method in brief: as §2
# HL-60 [13] = assay: Induction of necrosis in human HL60 cells at 0.5 uM after 48 hrs by Hoechst 33258/propidium iodide staining based phase contrast microscopic analysis; format: functional; method in brief: as §2
# HT-29 [14] = assay: Induction of necrosis in human HT-29 cells at 0.5 uM after 48 hrs by Hoechst 33258/propidium iodide staining based phase contrast microscopic analysis; format: functional; method in brief: as §2
# Caco-2 [15] = assay: Induction of necrosis in human Caco2 cells at 0.5 uM after 48 hrs by Hoechst 33258/propidium iodide staining based phase contrast microscopic analysis; format: functional; method in brief: as §2
# SAOS-2 [16] = assay: Induction of necrosis in human Saos2 cells at 0.5 uM after 48 hrs by Hoechst 33258/propidium iodide staining based phase contrast microscopic analysis; format: functional; method in brief: as §2
# MCF7 [17] = assay: Induction of necrosis in human MCF7 cells at 0.5 uM after 48 hrs by Hoechst 33258/propidium iodide staining based phase contrast microscopic analysis; format: functional; method in brief: as §2
# HeLa [18] = assay: Induction of necrosis in human HeLa cells at 0.5 uM after 48 hrs by Hoechst 33258/propidium iodide staining based phase contrast microscopic analysis; format: functional; method in brief: as §2
# Cyberlindnera jadinii = assay: Antimicrobial activity against Candida utilis ATCC 9950 assessed as zone of inhibition at 100 mg for 24 hrs at 30 degC by disk diffusion test; format: functional, organism-based
# Method in brief: (§3)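 Yeast well-diffusion assay on Mueller Hinton agar following NCCLS disc susceptibility procedure. Compound stocks were 1000 µg/mL in DMSO. Yeast broth cultures (18–24 h) were adjusted to 0.5 McFarland, about 1×10^6 cells/mL. A 6 mm well was loaded with 30 µL compound. Plates were incubated at 30 °C for 24 h, and inhibition zones were measured in mm. C. glabrata and C. tropicalis were precultured in malt extract broth.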
# Candida tropicalis = assay: Antimicrobial activity against Candida tropicalis assessed as zone of inhibition at 100 mg for 24 hrs at 30 degC by disk diffusion test; format: functional, organism-based; method in brief: as §3
# Nakaseomyces glabratus = assay: Antimicrobial activity against Candida glabrata assessed as zone of inhibition at 100 mg for 24 hrs at 30 degC by disk diffusion test; format: functional, organism-based; method in brief: as §3
# Saccharomyces cerevisiae = assay: Antimicrobial activity against Saccharomyces cerevisiae ATCC 9763 assessed as zone of inhibition at 100 mg for 24 hrs at 30 degC by disk diffusion test; format: functional, organism-based; method in brief: as §3
# Escherichia coli = assay: Antimicrobial activity against Escherichia coli ATCC 25922 assessed as zone of inhibition at 10 mg for 24 hrs at 37 degC by disk diffusion test; format: functional, organism-based
# Salmonella typhimurium = assay: Antimicrobial activity against Salmonella typhimurium ATCC 14028 assessed as zone of inhibition at 10 mg for 24 hrs at 37 degC by disk diffusion test; format: functional; settings: Salmonella enterica subsp. enterica serovar Typhimurium
# Micrococcus luteus [19] = assay: Antimicrobial activity against Micrococcus luteus ATCC 9341 assessed as zone of inhibition at 10 mg for 24 hrs at 30 degC by disk diffusion test; format: functional
# Staphylococcus aureus = assay: Antimicrobial activity against Staphylococcus aureus ATCC 25923 assessed as zone of inhibition at 10 mg for 24 hrs at 37 degC by disk diffusion test; format: functional
# [20] = test system: Staphylococcus epidermidis; assay: Antimicrobial activity against Staphylococcus epidermidis ATCC 12228 assessed as zone of inhibition at 10 mg for 24 hrs at 37 degC by disk diffusion test; format: functional
# Klebsiella pneumoniae = assay: Antimicrobial activity against Klebsiella pneumoniae ATCC 13882 assessed as zone of inhibition at 10 mg for 24 hrs at 37 degC by disk diffusion test; format: functional, organism-based
# Method in brief: (§4)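 Agar well diffusion following NCCLS disc susceptibility guidance. Compounds were held as 1000 µg/mL stocks in DMSO. Broth cultures (18–24 h) were adjusted to 0.5 McFarland (1×10^8 cells/mL) and spread on Mueller Hinton agar. A 6 mm well was cut and filled with 30 µL compound. Plates were incubated 24 h at 37 °C, and the inhibition zone diameter was measured in mm.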
# Pseudomonas aeruginosa = assay: Antimicrobial activity against Pseudomonas aeruginosa ATCC 35032 assessed as zone of inhibition at 10 mg for 24 hrs at 37 degC by disk diffusion test; format: functional, organism-based; method in brief: as §4
# Proteus vulgaris = assay: Antimicrobial activity against Proteus vulgaris ATCC 33420 assessed as zone of inhibition at 10 mg by disk diffusion test; format: functional, organism-based
# Enterococcus faecalis [21] = assay: Antimicrobial activity against Enterococcus faecalis ATCC 29212 assessed as zone of inhibition at 10 mg for 24 hrs at 37 degC by disk diffusion test; format: functional; method in brief: as §4
# Bacillus cereus = assay: Antimicrobial activity against Bacillus cereus ATCC 11778 assessed as zone of inhibition at 10 mg for 24 hrs at 30 degC by disk diffusion test; format: functional, organism-based
# Method in brief: (§5)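 Well diffusion on Mueller Hinton agar per NCCLS disc susceptibility tests. DMSO stocks were 1000 µg/mL. Bacterial broth cultures (18–24 h) were adjusted to 0.5 McFarland, about 1×10^8 cells/mL. A 6 mm well received 30 µL compound. Incubation was 24 h at 30 °C, and zone diameters were read in mm. B. thuringiensis was a fecal clinical isolate grown in nutrient broth.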
# Bacillus subtilis [22] = assay: Antimicrobial activity against Bacillus subtilis ATCC 6633 assessed as zone of inhibition at 10 mg by disk diffusion test; format: functional, organism-based
# Bacillus thuringiensis = assay: Antimicrobial activity against Bacillus thuringiensis assessed as zone of inhibition at 10 mg for 24 hrs at 30 degC by disk diffusion test; format: functional, organism-based; method in brief: as §5
# Micrococcus luteus [23] = assay: Antimicrobial activity against Micrococcus luteus ATCC 9341 assessed as zone of inhibition at 15 mg for 24 hrs at 30 degC by disk diffusion test; format: functional; settings: ATCC 9341, 24 h, read-out: DIZ
# Enterococcus faecalis [24] = assay: Antimicrobial activity against Enterococcus faecalis ATCC 29212 assessed as zone of inhibition at 15 mg for 24 hrs at 37 degC by disk diffusion test; format: functional, organism-based
# Bacillus subtilis [25] = assay: Antimicrobial activity against Bacillus subtilis ATCC 6633 assessed as zone of inhibition at 15 mgby disk diffusion test; format: functional
Compound,IC50 (HL-60 [1]),IC50 (HT-29 [2]),IC50 (Caco-2 [3]),IC50 [4],IC50 (HeLa [6]),Activity (HL-60 [7]),Activity (HT-29 [8]),Activity (Caco-2 [9]),Activity (SAOS-2 [10]),Activity (MCF7 [11]),Activity (HeLa [12]),Activity (HL-60 [13]),Activity (HT-29 [14]),Activity (Caco-2 [15]),Activity (SAOS-2 [16]),Activity (MCF7 [17]),Activity (HeLa [18]),further results
CC(=O)O[C@H]1C(=O)[C@@]2(C)[C@H]([C@H](OC(=O)c3ccccc3)[C@]3(O)C[C@H](OC(=O)[C@H](O)[C@@H](NC(=O)c4ccccc4)c4ccccc4)C(C)=C1C3(C)C)[C@]1(OC(C)=O)CO[C@@H]1C[C@@H]2O [PACLITAXEL],320 nM,290 nM,310 nM,350 nM,290 nM,53%,52%,52%,42%,50%,44%,0%,2%,2%,1%,1%,2%,IC50 (MCF7 [5]): 330 nM
NYSTATIN,–,–,–,–,–,–,–,–,–,–,–,–,–,–,–,–,–,inhibition zone (IZ) (Cyberlindnera jadinii): 21 mm; inhibition zone (IZ) (Candida tropicalis): 15 mm; inhibition zone (IZ) (Nakaseomyces glabratus): 16 mm; inhibition zone (IZ) (Saccharomyces cerevisiae): 15 mm
GENTAMICIN,–,–,–,–,–,–,–,–,–,–,–,–,–,–,–,–,–,inhibition zone (IZ) (Escherichia coli): 21 mm; inhibition zone (IZ) (Salmonella typhimurium): 16 mm; inhibition zone (IZ) (Micrococcus luteus [19]): 15 mm; inhibition zone (IZ) (Staphylococcus aureus): 20 mm; inhibition zone (IZ) [20]: 17 mm; inhibition zone (IZ) (Klebsiella pneumoniae): 19 mm; inhibition zone (IZ) (Pseudomonas aeruginosa): 20 mm; inhibition zone (IZ) (Proteus vulgaris): 24 mm; inhibition zone (IZ) (Enterococcus faecalis [21]): 11 mm; inhibition zone (IZ) (Bacillus cereus): 24 mm; inhibition zone (IZ) (Bacillus subtilis [22]): 20 mm; inhibition zone (IZ) (Bacillus thuringiensis): 21 mm
CC[C@H]1OC(=O)[C@H](C)[C@@H](O[C@H]2C[C@@](C)(OC)[C@@H](O)[C@H](C)O2)[C@H](C)[C@@H](O[C@@H]2O[C@H](C)C[C@H](N(C)C)[C@H]2O)[C@](C)(O)C[C@@H](C)C(=O)[C@H](C)[C@@H](O)[C@]1(C)O [ERYTHROMYCIN],–,–,–,–,–,–,–,–,–,–,–,–,–,–,–,–,–,zone of inhibition at 15000 µg/disc (Micrococcus luteus [23]): 30 mm; diameter of the inhibition zone (DIZ) (Enterococcus faecalis [24]): inactive; diameter of the inhibition zone (DIZ) (Bacillus subtilis [25]): 25 mm
COc1cccc2c1C(=O)c1c(O)c3c(c(O)c1C2=O)C[C@@](O)(C(=O)CO)C[C@@H]3O[C@H]1C[C@H](N)[C@H](O)[C@H](C)O1 [DOXORUBICIN],330 nM,310 nM,350 nM,330 nM,340 nM,2%,5%,4%,2%,1%,2%,45%,49%,47%,34%,44%,28%,–
